Bioassay records: PubChem BioAssay, Johns Hopkins Ion Channel Center
MrgX1 allo act – human MrgX1 positive allosteric modulation, primary screen. Q96LB2. MrgX1-HEK293, Fluo-4 calcium flux, FDSS; active compounds read high. B-score at 10 µM. hit rate 0.63% among 310,000. AID 588675;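 active means plate-corrected calcium response at least 3 library SD above typical, normal starting fluorescence, not activating the receptor alone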;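 further: compound read alongside a low EC10 to EC30 dose of BAM8-22 agonist; peak minus trough fluorescence over baseline measured at the second addition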
Target sequence (Q96LB2 whole entry, looked up): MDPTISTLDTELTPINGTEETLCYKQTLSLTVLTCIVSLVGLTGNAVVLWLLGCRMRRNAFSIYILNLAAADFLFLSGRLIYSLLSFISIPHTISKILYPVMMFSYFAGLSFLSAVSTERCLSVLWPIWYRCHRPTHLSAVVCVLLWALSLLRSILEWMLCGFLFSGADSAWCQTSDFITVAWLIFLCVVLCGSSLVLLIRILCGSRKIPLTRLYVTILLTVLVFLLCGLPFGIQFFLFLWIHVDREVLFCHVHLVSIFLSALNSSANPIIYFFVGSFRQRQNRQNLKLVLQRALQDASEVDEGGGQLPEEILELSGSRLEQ
MrgX1 ag – agonists of human MrgX1 receptor; MrgX1-HEK293 cells, Fluo-4 calcium fluorescence, agonist mode; active compounds read high; B-score at 10 µM; AID 588627; hit rate 0.44% among 310,000;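 active means calcium response B-score plate-corrected fluorescence ratio at least 3 library SD, with starting fluorescence B-score inside 5 SD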
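Test system: HEK293 cells stably expressing human MrgX1 receptor; amount: 15,000 cells per well; doses: compound delivered in addition one of three; times: overnight plating before 1 h dye loading; detection: Fluo-4 NW calcium-flux fluorescence, kinetic read; read-out basis: B-scored fluorescence response ratio; controls: positive and negative controls per plate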
MrgX1 antagonist – antagonists of human MrgX1 receptor; B-score at 10 µM; MRGX1-HEK293 calcium flux, Fluo-4, BAM8-22 antagonism; active compounds read low; AID 588676; hit rate 1.3% among 310,000; Q96LB2;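 active means calcium-response B-score plate-corrected more than 3 library SD below zero, starting fluorescence within 5 deviations, no agonist response on first addition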;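 further: peak minus trough fluorescence over baseline after final BAM8-22 challenge near maximal dose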
RGS4 block – human RGS4 inhibition; P49798; HEK293 M3R/RGS4 inducible, Fluo-4 calcium flux; active compounds read high; triggered by carbachol at its EC20; B-score at 10 µM; hit rate 0.45% among 310,000;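 active means B-score, a plate-corrected calcium signal, over three deviations above library mean, with baseline fluorescence within five deviations of library mean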;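 further: RGS4 expression induced by doxycycline in cells with stable M3 receptor; B-score is computed from the integrated fluorescence ratio over baseline after carbachol; higher B-score means a larger calcium signal and so more RGS4 inhibition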
Target sequence (P49798 whole entry, looked up): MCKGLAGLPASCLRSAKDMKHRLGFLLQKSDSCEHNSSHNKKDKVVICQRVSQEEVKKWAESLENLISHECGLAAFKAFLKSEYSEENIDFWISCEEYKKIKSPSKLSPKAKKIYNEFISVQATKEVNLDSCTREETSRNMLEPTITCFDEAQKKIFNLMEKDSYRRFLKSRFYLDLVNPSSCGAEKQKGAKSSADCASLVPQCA
RGS4 pot – potentiators or activators of RGS4 | HEK293 M3R/inducible RGS4, carbachol calcium flux Fluo4; active compounds read low | B-score at 10 µM | hit rate 0.92% among 310,000 | AID 463111;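 active means B-score of the integrated calcium signal more than 4 SD below the library mean, with starting fluorescence not abnormally high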;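 further: negative B-score means reduced calcium response which marks RGS4 activation or potentiation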
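System – HEK293 FlpIn-TREx cells, stable M3R, doxycycline-inducible RGS4 · Reagent – ECmax carbachol challenge · Times – compound preincubation 20 min at room temperature before agonist · Technique – Fluo4 fluorescence kinetic imaging of calcium · Measure – B score of integrated Fluo4 ratio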
MrgX1 antag conf – confirmation of human MrgX1 receptor antagonists; remaining BAM8-22 calcium response % of control (active compounds read low), % at 10 µM; hit rate 19% among 2,300; shares compounds with MrgX1 antagonist; AID 602420; MrgX1-HEK293, BAM8-22 calcium flux, Fluo-4; active compounds read low;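 active means remaining agonist calcium response no higher than 100% minus 3 SD of agonist-only control wells, with starting fluorescence near control levels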;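 further: agonist BAM8-22 given at a near maximal EC90 to ECmax level; peak minus minimum fluorescence divided by baseline after agonist addition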
HEK293 Ca flux – counter-screen for MrgX1 antagonists: effect in parental HEK293 cells. shares compounds with MrgX1 antagonist. Fluo-4 calcium fluorescence, FDSS. fluorescence ratio F(max-min)/F0 at 10 µM. hit rate 2% among 4,000;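 active means duplicate-averaged calcium fluorescence ratio at least three times the standard deviation of buffer wells, a nonspecific response in parental cells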
HEK293 Ca counter – activity in parental HEK293 cells without MrgX1 | shares compounds with MrgX1 antagonist | hit rate 0.4% among 4,000 | fluorescence ratio F(max-min)/F0 at 10 µM | AID 624114 | parental HEK293 calcium flux, Fluo-4 fluorescence ratio; active compounds read high;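 active means calcium fluorescence ratio, averaged over duplicates, at least 3 SD of the buffer-well ratio, meaning a nonspecific response in receptor-free cells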;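 further: untransfected parental HEK293 lacking MrgX1 used as counterscreen for MrgX1 allosteric activators; fluorescence change taken during the second addition on a kinetic imager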
HEK293 Ca cntr2 – counter-screen for MrgX1 activators: effect in parental HEK293 cells; shares compounds with MrgX1 antagonist; Fluo-4 calcium fluorescence (FDSS); active compounds read high; fluorescence ratio F(max-min)/F0 at 10 µM; hit rate 8.7% among 4,000; AID 624115;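 active means calcium fluorescence ratio at least three times the spread of buffer wells, meaning a non-specific response in parental cells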
An asterisk follows results filed as active; i = inactive; nt = no result shown. Hits are enriched below; roughly 3.5% of the tested compounds scored in any of these assays.

SMILES	MrgX1 allo act	MrgX1 ag	MrgX1 antagonist	RGS4 block	RGS4 pot	MrgX1 antag conf	HEK293 Ca flux	HEK293 Ca counter	HEK293 Ca cntr2
C=C1CCN([C@@H](C)C(=O)OCc2cccc(C)c2)S(=O)(=O)c2ccccc21	i	i	-11*	i	i	i	i	i	i
O=C(O)/C=C/C(=O)Nc1ccc(-c2ccccc2)cc1	i	i	i	i	i	nt	nt	nt	nt
CCN(CC)S(=O)(=O)c1cc(NC(=O)CNc2cccc(S(=O)(=O)N3CCCC3)c2)ccc1C	i	i	i	i	i	nt	nt	nt	nt
CCCNc1c(F)c(F)c2c(C)c3ccccc3nc2c1F	i	i	-6*	i	-7.5*	i	0.36*	i	90*
CCSc1nc2ccccc2n1CCOc1ccccc1	i	i	i	i	i	nt	nt	nt	nt
COc1ccc(NC(=O)/C(C#N)=C\c2ccc(Br)o2)cc1	i	i	i	i	i	nt	nt	nt	nt
CC(=O)NS(=O)(=O)c1ccc(NC(=O)c2ccc3c(c2)OCO3)cc1	nt	nt	nt	i	i	nt	nt	nt	nt
O=C(O)CCS(=O)(=O)c1nc(-c2cccs2)cc(C(F)(F)F)n1	i	i	i	i	i	nt	nt	nt	nt
Cc1cc(NC(=O)CCC(=O)N(c2ccccc2)C(C(=O)NC2CCCC2)c2ccccc2C)no1 (stereo not given)	i	i	i	i	i	nt	nt	nt	nt
Cc1cc(C)cc(-n2ncc3c2CCCC3NC(=O)CN2CCCCC2=O)c1 (stereo not given)	i	i	-8.3*	i	i	i	i	i	i
COc1cc(NC(=O)COc2cc(O)c3c(c2)OC(C)(C)CC3=O)cc(OC)c1OC	i	i	-5*	i	i	51%*	i	i	i
Cc1ccc(NC(=S)NCCSc2ccc(Cl)cc2)c(C)c1	i	i	-6.3*	i	i	i	i	i	i
CN1CCN(C2CCCCCC2)CC1	i	i	-5.3*	i	i	i	i	i	i
c1ccc(CN2CCN(c3cnc4ccccc4n3)CC2)cc1	i	i	-8.8*	i	i	i	i	i	i
CCN1CCN(CCNC(=O)c2ccc(CS(=O)c3ccc(Br)cc3)o2)CC1 (stereo not given)	i	i	i	i	i	nt	nt	nt	nt
NC(=O)C1CCN(C(=O)/C(=C/c2ccccc2)NC(=O)c2ccccc2)CC1	i	i	i	i	i	nt	nt	nt	nt
O=C(Nc1ccc(F)cc1F)c1cc(-c2ccco2)on1	i	i	i	i	i	nt	nt	nt	nt
CS(=O)(=O)N(CCc1ccccc1)CC(=O)NCC1CCCO1 (stereo not given)	i	i	-6.7*	i	i	i	i	i	i
COC(=O)c1cc(S(=O)(=O)Nc2cc(S(=O)(=O)N(C)C)ccc2C)oc1C	i	i	i	i	i	nt	nt	nt	nt
CC(C)N(CCO)Cc1nc(C(c2ccccc2)c2ccccc2)no1	i	i	i	i	i	nt	nt	nt	nt
COc1cc(C)ccc1OCc1cc(C(=O)N(C)CCCN2CCOCC2)no1	i	i	i	i	i	nt	nt	nt	nt
O=C(NNS(=O)(=O)c1ccccc1[N+](=O)[O-])c1cccnc1	i	i	i	i	i	nt	nt	nt	nt
COc1ccccc1NC(=O)C1=C(C)Nc2nc(-c3cccs3)nn2C1c1cccnc1 (stereo not given)	i	i	-5.2*	i	i	i	i	i	i
O=C(NCCCn1ccnc1)c1cccc(S(=O)(=O)Nc2ccc(Br)cc2)c1	i	i	-4.5*	i	i	i	i	i	i
Cn1c(=O)oc2cc(S(=O)(=O)NCCC(=O)N3CCc4ccccc43)ccc21	i	i	-5.1*	i	i	i	i	i	i
SMILES	MrgX1 allo act	MrgX1 ag	MrgX1 antagonist	RGS4 block	RGS4 pot	MrgX1 antag conf	HEK293 Ca flux	HEK293 Ca counter	HEK293 Ca cntr2
CCOC(=O)C1=C(C)N(C)C(C)=C(C(=O)OCC)C1c1ccccn1	i	i	-7.2*	i	i	i	i	i	i
C=CCn1c(CC(=O)OC)csc1=Nc1ccc(C(C)=O)cc1	i	i	-5.2*	i	i	i	i	i	i
O=C(NC(NC(=S)Nc1ccc(Cl)cc1)C(Cl)(Cl)Cl)c1ccco1 (stereo not given)	i	i	i	i	i	nt	nt	nt	nt
O=c1oc2ccccc2c2c1SC(C(F)(F)F)C2 (stereo not given)	i	i	-5.1*	i	i	76%*	i	i	i
COCc1nc(-c2ccc(-c3ccc(OC)cc3)nc2OC)no1	i	i	-11*	i	i	i	i	i	i
COc1ccc(OCC(=O)N/N=C(\C)CC(=O)Nc2cccc([N+](=O)[O-])c2)cc1	i	i	-11*	i	i	i	i	i	i
CCN(CC)C1CCN(C(=O)c2cc(COc3ccccc3SC)on2)C1 (stereo not given)	i	i	i	i	i	nt	nt	nt	nt
Cc1ccc(S(=O)(=O)N2CCCCC2CCNC(=O)C(=O)NCC2CCCO2)cc1 (stereo not given)	i	i	i	i	i	nt	nt	nt	nt
Cn1c(=O)c(=O)n(C)c2cc(S(=O)(=O)NCCOc3ccccc3)ccc21	i	i	i	i	i	nt	nt	nt	nt
Cc1c(C(=O)NNS(=O)(=O)c2ccccc2Cl)sc(=S)n1C	i	i	i	i	i	nt	nt	nt	nt
Cc1cc2oc(=O)cc(CN3CCN(S(=O)(=O)c4ccc5c(c4)OCCO5)CC3)c2cc1C	i	i	-8.6*	i	i	i	i	i	i
COc1ccc(OC)c(CN2CCN(C(=O)CCC(=O)c3cccs3)CC2)c1	i	i	i	i	i	nt	nt	nt	nt
CCOc1ccc(C(NC(C)=O)c2ccc(OC)c(OC)c2)cc1 (stereo not given)	i	i	-4.9*	i	i	i	i	i	i
CN1CCN(C(=O)CCc2nnc3ccc(N4CCC5(CC4)OCCO5)nn23)CC1	i	i	i	i	i	nt	nt	nt	nt
COc1ccc(N(CC(=O)Nc2cc(OC)ccc2OC)S(C)(=O)=O)cc1	i	i	i	i	i	nt	nt	nt	nt
COc1cccc(COc2ccc3c(C)c(Cc4ccccc4)c(=O)oc3c2)c1	i	i	-6.3*	i	i	i	i	i	i
